# The list is not random: actives were taken first. Their share in the collection is about 1.4%.
# ARNT TACC3 PPI = disrupts binding between human ARNT and TACC3. AlphaScreen His-ARNT PAS-B/GST-TACC3 binding, luminescence; TACC3 fragment carries E629A point mutation. AID 623870. 390,000 tested, 0.66% active. inhibition, % at 9.99 µM. Q9Y6A5;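 active means mean inhibition of replicates at least 50% and at least half of replicates each reaching 50%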;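 further: 0% = complete ARNT plus TACC3 wells and 100% = ARNT alone without TACC3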
# CAL PDZ FP-1 = inhibitors of human CAL PDZ peptide binding; purified CAL PDZ, TMR-peptide fluorescence polarization, 1 h; inhibition, % at 20 µM; 330,000 tested, 0.02% active;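 active means highest replicate inhibition of at least 40%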;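 further: plate controls were DMSO neutral control wells for no effect and unlabeled competitor peptide control wells for full effect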
#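 Assay system – tagged CAL PDZ protein CerCALP, purified · Timing – 1 h at RT · Compound – single point, 20 µM · Measured by – fluorescence polarization from S- and P-plane intensities, G-factor corrected · Evaluation – inhibition from polarization loss · Probe or stimulus – TMR reporter peptide T*-PRC34 · Buffer or medium – pH 7.4 phosphate-saline buffer, reducing agent, detergent, IgG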
# CAL PDZ FP-2 = inhibitors of human CAL PDZ peptide binding; Q9HD26; purified CAL PDZ, TMR-peptide fluorescence polarization, 1 h; inhibition, % at 24.9 µM; 300,000 tested, 0.92% active; AID 602252;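 active means mean inhibition of at least 30% with at least half of replicates also reaching 30%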;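 further: 0% = DMSO neutral control and 100% = excess unlabeled competitor peptide PRC23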
# DYRK1A inh = Dyrk1A (rat) kinase inhibition; Q63470; ADP-Glo luminescence, NFATc1 peptide; inhibition, % at 12.5 µM; 310,000 tested, 0.43% active; AID 504441; in the data active means inhibition above about 50%;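 further: plate controls were vehicle with enzyme for no effect and no enzyme for full effect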
# Numbers without * were called inactive; x = not tested or not shown; + = active, no number; ! = not confirmed by another sample.
SMILES,ARNT TACC3 PPI,CAL PDZ FP-1,CAL PDZ FP-2,DYRK1A inh
O=C(Cn1cnc([N+](=O)[O-])n1)N/N=C/c1ccccc1O,75.3*,0.0,0.0,-1.8
NCCc1cnc[nH]1,73.2*!,-0.3,-1.9,14.4
Cc1c(NC(=O)COc2ccccc2Cl)c(=O)n(-c2ccccc2)n1C,1.8,-1.0,41.5*,-1.8
Cc1ccc2c(c1)N(CC(=O)NC1CCCCCC1)C(=O)c1cccnc1O2,5.8,-0.5,1.4,-1.1
COc1cccc(CNC(=O)[C@@H]2[C@@H](CO)[C@@H]3Cn4c(ccc(C5=CCCCC5)c4=O)[C@H]2N3)c1,0.0,x,x,x
Cc1cc(C)cc(-c2nnc(SCC(=O)Nc3cc(C)on3)o2)c1,38.6,-1.9,-4.1,16.7
C[C@H]1CN([C@@H](C)CO)S(=O)(=O)c2ccc(C#Cc3ccccc3)cc2O[C@H]1CN(C)CC1CC1,6.4,x,x,x
COCCNC(=O)C(=O)NCC1OCCN1S(=O)(=O)c1ccc(F)cc1 (configuration not stated),-7.1,-0.3,34.2*,-2.2
COc1ccccc1OCC(=O)N/N=C/c1cccc2cccnc12,77.9*,-1.8,x,x
CCCCC(=O)NC(c1ccccc1)c1ccc2cccnc2c1O (configuration not stated),-16.6,-0.1,x,13.4
CN(/C=C/c1c([N+](=O)[O-])c(=O)n(C)c(=O)n1C)c1ccccc1,+,-7.2,86.2*,1.8
CC(=O)c1ccc(NC(=O)c2noc3c2CCC3)cc1,-4.6,x,68.3*,-5.9
COC(=O)C[C@@H]1C=C[C@H](NS(=O)(=O)c2ccccc2F)[C@@H](CO)O1,-9.2,x,x,x
CC(C)c1ccc(/C=C/C(=O)Nc2nc3ccc([N+](=O)[O-])cc3s2)cc1,9.4,0.3,2.1,24.3
O=C1NC(c2ccccn2)Nc2sc3c(c21)CCC3 (configuration not stated),65.0*,-1.4,-0.9,4.4
CCNC(=O)C[C@@H]1CC[C@H]2[C@H](COc3ccc(NC(=O)c4cccs4)cc3C(=O)N2C)O1,-4.7,x,x,x
CC(=O)c1ccc(N2CCN(S(=O)(=O)c3c(C(=O)N4CCCC4)c(C)n(C)c3C)CC2)cc1,-1.1,-1.1,80.2*,-1.1
CCOC(=O)c1cnc(-n2nc(C)cc2C)nc1NC,48.1*,-2.3,-3.8,4.6
Cc1nc(C)c(CC(=O)N/N=C/c2ccc(O)cc2)c(=O)[nH]1,-34.2,0.3,55.6*,x
O=C(O)CN1CCNCCN(CC(=O)O)CCNCC1,-3.5,-2.2,-2.0,-2.6
Cc1cccc(-n2ncc3c(=O)[nH]c(SCC(=O)N4CC(=O)Nc5ccccc54)nc32)c1,-2.6,0.0,37.4*,-2.0
NC(=NC(=O)c1ccccc1)N1CCN(C(c2ccccc2)c2ccccc2)CC1,-3.0,0.3,89.4*,x
O=C(O)CN1CCN(CC(=O)O)CCN(CC(=O)O)CCN(CC(=O)O)CC1,59.5*,0.3,1.0,8.2
C=CCN(c1ccccc1OC)S(=O)(=O)c1cccc(C(=O)Nc2nnc(C3CC3)s2)c1,2.0,-0.5,40.4*,2.1
CCN(CC)CCCN1C(=O)C(O)=C(C(=O)c2ccco2)C1c1ccc(OC(C)C)cc1 (configuration not stated),-0.6,-1.8,87.8*,-0.7
SMILES,ARNT TACC3 PPI,CAL PDZ FP-1,CAL PDZ FP-2,DYRK1A inh
CC1CCCN(S(=O)(=O)c2ccc(C(=O)Nc3nnc(-c4ccco4)o3)cc2)C1 (configuration not stated),36.3,-1.4,-3.3,-8.5
COc1ccc(OC)c(NC(=O)c2ccc(OC3CSC3)cc2)c1,-0.9,27.6,55.2*,0.4
CCC(=O)N1C[C@H](C)[C@@H](OC)CN(C)C(=O)c2ccc(NC(=O)Nc3cccc(F)c3)cc2OC[C@H]1C,12.2,x,x,x
CCn1c(=O)cc(SCC(=O)NCCCN2CCC(C)CC2)c2ccccc21,2.1,-0.5,30.6*,0.7
O=C(C[C@H]1C[C@H]2c3cc(NC(=O)C4CCC4)ccc3O[C@H]2[C@@H](CO)O1)NCCN1CCCCC1,-4.3,x,x,x
C[C@H](NC(=O)[C@H]1[C@H](CO)[C@H]2Cn3c(cccc3=O)[C@H]2N1C(=O)C1CC1)c1ccccc1,8.4,x,x,x
CC(C)c1ccc(N(CC(=O)N2CCOCC2)S(C)(=O)=O)cc1,-1.1,-6.6,86.0*,32.5
O=C(C[C@H]1CC[C@@H](NC(=O)c2ccccc2)[C@H](CO)O1)NCCc1ccncc1,-8.4,x,x,x
O=C(C[C@H]1C[C@@H]2c3cc(NC(=O)Nc4ccccc4)ccc3O[C@@H]2[C@H](CO)O1)NCc1ccccn1,-2.8,x,x,x
C#CCOCCOCCOCCNc1nc(N2CCN(C(=O)CCCCCCCCCCNC(=O)[C@H]([C@@H](C)CC)n3cc(CCCCCN)nn3)CC2)nc(N2CCN(C(=O)CCCCCCCCCCNC(=O)[C@H](CO)n3cc(CCCCCN)nn3)CC2)n1,21.3,-2.2,-2.7,54.9*
Cc1cc(C(=O)NNS(=O)(=O)c2cc(C(=O)O)ccc2Cl)c(C)n1-c1ccccc1,1.7,-0.9,38.6*,x
O=C(N/N=C/c1ccco1)c1cc(-c2ccc(Br)s2)[nH]n1,-0.9,-3.2,-4.4,-1.3
COc1ccc(C2c3ccc(O)cc3Oc3ncn4nc(-c5ccccn5)nc4c32)cc1OC (configuration not stated),59.0*,-3.2,-6.6,-6.9
C[C@@H]1CN([C@H](C)CO)C(=O)c2cc(C#CC3CCCC3)cnc2O[C@H]1CN(C)C(=O)Cc1ccccn1,-1.6,x,x,x
Cc1noc(C)c1NC(=O)Nc1ccc2c(c1)C(=O)N([C@H](C)CO)C[C@@H](C)[C@H](CN(C)S(C)(=O)=O)O2,1.7,x,x,x
CCOc1ccccc1N1C(=O)CN(Cc2ccc(OC)c(OC)c2)C1=S,-11.9,x,47.8*,2.2
CC(C)C1C(C#N)=C(N)Oc2n[nH]c(-c3cccs3)c21 (configuration not stated),-10.3,-0.9,54.5*,12.1
O=C(O)C1C2C=CC(C2)C1C(=O)NCCCN1CCCC1=O (configuration not stated),-21.5,0.2,x,x
C[C@H](CO)N1C[C@H](C)[C@@H](CN(C)CC2CC2)Oc2cc(-c3cccc(C#N)c3)ccc2S1(=O)=O,-1.0,x,x,x
COc1ccccc1S(=O)(=O)N[C@H]1CC[C@@H](CC(=O)N2CCCCC2)O[C@H]1CO,-14.1,x,x,x
C[C@@H]1CN([C@H](C)CO)C(=O)c2cc(NS(=O)(=O)c3ccccc3)ccc2O[C@@H](C)CCCCO[C@@H]1CN(C)S(=O)(=O)c1cccs1,-9.5,x,x,x
CC(=O)NNC(=O)CN1C(=O)/C(=C/c2ccccc2)SC1=S,-2.6,-2.3,0.5,-4.7
O=C(Nc1ccc(Cl)cn1)c1ccccc1SCc1ccccc1,-0.3,0.2,-4.0,4.4
C=CCc1ccc(OCCn2nnc3ccccc32)c(OC)c1,-6.6,-2.5,94.9*,9.2
CCC(C)C(NC(=O)C(C)NC(=O)CNC(=O)CNC(=O)OCc1ccccc1)C(=O)OC (configuration not stated),-0.2,-1.0,47.4*,-2.3
O=S(=O)(c1ccc(Cl)nc1)N1CCCCC1,-15.9,-1.7,-0.4,-6.3
C[C@@H]1CN([C@H](C)CO)C(=O)Cc2cc(NC(=O)Nc3ccc(F)cc3)ccc2O[C@H]1CN(C)C(=O)Nc1ccccc1,2.6,x,x,x
Cc1cccc(-c2ccc([C@H]3[C@H](CO)N4CCCCN(Cc5ccncc5)C[C@@H]34)cc2)c1,3.8,x,x,x
COc1ccc(NC(C)=O)cc1NC(=O)C1CCCN1C(=O)c1cccs1 (configuration not stated),-2.2,-0.6,48.1*,-2.8
Cc1ccc(N2CCN(C(=S)Nc3ccccc3)CC2)cc1,-1.1,-0.3,85.6*,-0.4

# From PubChem BioAssay
